# Measured values taken from ChEMBL document CHEMBL4145441, “Discovery of N-(5-((5-chloro-4-((2-(isopropylsulfonyl)phenyl)amino)pyrimidin-2-yl)amino)-4-methoxy-2-(4-methyl-1,4-diazepan-1-yl)phenyl)acrylamide (CHMFL-ALK/EGFR-050) as a potent ALK/EGFR dual kinase inhibitor capable of overcoming a variety of ALK/EGFR associated drug resistant mutants in NSCLC” (Eur J Med Chem, 2017).
# Activity calls are given as the source filed them. The calls are words filed in the database; no cut-off is given here.
# Experiments:
# [1] = molecular target: T1, Epidermal growth factor receptor (Homo sapiens, UniProt P00533); assay: Inhibition of EGFR in human A549 cells assessed as reduction in EGF-induced 4EBP1 phosphorylation at Thr37/46 site up to 3 uM after 4 hrs by immunoblotting method; format: cell-based
# T1 sequence (P00533 whole entry): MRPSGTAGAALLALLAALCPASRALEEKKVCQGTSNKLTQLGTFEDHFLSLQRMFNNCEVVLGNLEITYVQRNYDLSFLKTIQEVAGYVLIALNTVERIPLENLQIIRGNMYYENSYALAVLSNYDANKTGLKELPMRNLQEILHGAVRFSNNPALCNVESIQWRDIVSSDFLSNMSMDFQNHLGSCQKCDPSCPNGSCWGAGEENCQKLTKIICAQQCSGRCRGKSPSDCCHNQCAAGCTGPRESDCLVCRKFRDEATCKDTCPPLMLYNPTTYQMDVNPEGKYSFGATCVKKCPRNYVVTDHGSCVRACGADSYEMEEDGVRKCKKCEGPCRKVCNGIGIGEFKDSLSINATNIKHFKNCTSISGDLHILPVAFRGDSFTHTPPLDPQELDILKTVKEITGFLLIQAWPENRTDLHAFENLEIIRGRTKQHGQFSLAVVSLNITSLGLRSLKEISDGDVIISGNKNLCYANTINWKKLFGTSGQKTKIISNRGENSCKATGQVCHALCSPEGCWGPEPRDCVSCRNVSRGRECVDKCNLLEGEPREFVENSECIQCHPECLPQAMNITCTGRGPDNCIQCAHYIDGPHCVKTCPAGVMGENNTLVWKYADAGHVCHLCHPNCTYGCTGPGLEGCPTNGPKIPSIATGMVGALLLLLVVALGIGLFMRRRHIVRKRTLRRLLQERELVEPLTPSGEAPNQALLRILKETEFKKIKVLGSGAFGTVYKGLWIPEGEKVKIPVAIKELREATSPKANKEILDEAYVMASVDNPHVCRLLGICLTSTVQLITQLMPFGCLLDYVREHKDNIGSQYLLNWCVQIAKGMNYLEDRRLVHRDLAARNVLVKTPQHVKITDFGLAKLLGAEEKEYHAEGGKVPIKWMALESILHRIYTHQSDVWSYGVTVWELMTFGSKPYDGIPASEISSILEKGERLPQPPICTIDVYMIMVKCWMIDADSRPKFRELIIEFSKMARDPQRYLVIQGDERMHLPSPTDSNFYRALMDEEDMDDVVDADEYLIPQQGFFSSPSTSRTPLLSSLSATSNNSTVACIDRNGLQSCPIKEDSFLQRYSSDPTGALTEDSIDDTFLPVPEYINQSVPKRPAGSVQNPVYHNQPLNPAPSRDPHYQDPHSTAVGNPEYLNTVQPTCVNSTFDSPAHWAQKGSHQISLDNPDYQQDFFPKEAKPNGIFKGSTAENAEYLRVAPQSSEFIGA
# Mus musculus [2] = assay: Toxicity in nu/nu mouse xenografted with human NCI-H1975 cells assessed as change in body weight at 10 to 40 mg/kg, po qd administered for 21 days; settings: in vivo, 504 h
# NCI-H3122 [3] = assay: Antiproliferative activity against human NCI-H3122 cells harboring EML4-fused ALK varian1 after 72 hrs by CellTiter-Glo assay; format: functional; settings: NCI-H3122, 72 h
# Method in brief: (§1)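 Antiproliferative GI50 against H1975 and H3122 cells; each GI50 value obtained from triplicate testing.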
# [4] = molecular target: T1, Epidermal growth factor receptor; assay: Inhibition of recombinant human wild-type His-tagged EGFR expressed in mammalian expression system using Tyr 4 peptide as substrate after 1 hr in presence of ATP by Z-LYTE kinase assay
# PC-9 = assay: Induction of apoptosis in human PC9 cells assessed as increase in cleaved PARP expression level at 300 nM to 1 uM after 24 hrs by Western blot method; format: functional, cell-based
# NCI-H1975 [5] = assay: Antitumor activity against human NCI-H1975 cells xenografted in nu/nu mouse assessed as tumor growth inhibition at 20 mg/kg, po qd administered for 21 days; settings: 504 h, read-out: TGI
# [6] = Antiproliferative activity against CHL cells after 72 hrs by CellTiter-Glo assay; format: cell-based, Cricetulus griseus; settings: chinese hamster
# Mus musculus [7] = assay: Toxicity in nu/nu mouse xenografted with human NCI-H3122 cells assessed as change in body weight at 10 to 40 mg/kg, po qd administered for 28 days; format: organism-based; settings: in vivo, 672 h
# NCI-H3122 [8] = assay: Cell cycle arrest in human NCI-H3122 cells assessed as accumulation at G0/G1 phase at 0.03 to 0.3 uM after 24 hrs by propidium iodide/RNase staining-based flow cytometry; format: functional
# HCC827 = assay: Antiproliferative activity against human HCC827 cells harboring EGFR del19 mutant after 72 hrs by CellTiter-Glo assay; format: functional; settings: HCC827, 72 h
# [9] = molecular target: T2, ALK tyrosine kinase receptor (Homo sapiens, UniProt Q9UM73); assay: Reversible inhibition of ALK phosphorylation at Tyr1604 residue in human NCI-H3122 cells at 30 to 300 nM measured 1 to 24 hrs post compound wash out by immunoblotting method; format: cell-based
# T2 sequence (Q9UM73 19-1620 limits assumed): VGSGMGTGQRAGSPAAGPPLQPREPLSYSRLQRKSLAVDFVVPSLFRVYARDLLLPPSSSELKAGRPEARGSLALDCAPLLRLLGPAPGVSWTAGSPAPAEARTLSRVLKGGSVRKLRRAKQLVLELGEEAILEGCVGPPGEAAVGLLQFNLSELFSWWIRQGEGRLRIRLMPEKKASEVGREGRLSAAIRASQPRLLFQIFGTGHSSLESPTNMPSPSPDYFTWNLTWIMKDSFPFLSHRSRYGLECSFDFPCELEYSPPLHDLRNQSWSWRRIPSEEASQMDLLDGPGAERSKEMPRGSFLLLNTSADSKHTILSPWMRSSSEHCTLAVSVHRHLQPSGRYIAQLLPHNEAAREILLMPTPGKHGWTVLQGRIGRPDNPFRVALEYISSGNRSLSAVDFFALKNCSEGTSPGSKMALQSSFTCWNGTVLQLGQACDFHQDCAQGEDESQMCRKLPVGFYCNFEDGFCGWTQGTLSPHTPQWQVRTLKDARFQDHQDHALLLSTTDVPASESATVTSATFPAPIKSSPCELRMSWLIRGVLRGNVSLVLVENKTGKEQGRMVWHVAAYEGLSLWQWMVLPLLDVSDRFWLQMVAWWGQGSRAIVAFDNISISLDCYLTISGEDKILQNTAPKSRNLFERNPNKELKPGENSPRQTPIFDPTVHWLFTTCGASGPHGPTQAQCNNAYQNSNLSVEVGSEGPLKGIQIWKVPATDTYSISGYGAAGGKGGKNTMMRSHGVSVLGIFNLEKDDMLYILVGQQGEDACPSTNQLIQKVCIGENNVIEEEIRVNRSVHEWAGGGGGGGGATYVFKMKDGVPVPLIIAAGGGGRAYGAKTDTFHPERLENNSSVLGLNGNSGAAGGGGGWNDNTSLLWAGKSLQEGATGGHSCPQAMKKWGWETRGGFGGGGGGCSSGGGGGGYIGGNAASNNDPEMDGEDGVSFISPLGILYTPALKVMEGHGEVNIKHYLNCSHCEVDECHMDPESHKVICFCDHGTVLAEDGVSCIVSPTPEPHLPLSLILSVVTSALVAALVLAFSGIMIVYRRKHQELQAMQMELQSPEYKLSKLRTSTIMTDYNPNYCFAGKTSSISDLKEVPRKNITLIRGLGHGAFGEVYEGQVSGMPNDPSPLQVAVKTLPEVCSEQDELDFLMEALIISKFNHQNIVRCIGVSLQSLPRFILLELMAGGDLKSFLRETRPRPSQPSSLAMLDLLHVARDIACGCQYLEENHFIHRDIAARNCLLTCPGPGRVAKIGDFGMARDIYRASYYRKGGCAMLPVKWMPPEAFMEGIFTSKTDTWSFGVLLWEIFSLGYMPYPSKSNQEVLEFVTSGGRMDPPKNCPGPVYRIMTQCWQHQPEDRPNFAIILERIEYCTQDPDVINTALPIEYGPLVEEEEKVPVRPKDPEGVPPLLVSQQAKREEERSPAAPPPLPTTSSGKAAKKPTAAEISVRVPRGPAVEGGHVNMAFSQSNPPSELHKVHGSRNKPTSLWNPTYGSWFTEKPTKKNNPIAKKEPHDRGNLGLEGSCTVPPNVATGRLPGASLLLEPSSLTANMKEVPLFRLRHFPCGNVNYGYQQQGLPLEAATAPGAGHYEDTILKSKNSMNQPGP
# Homo sapiens = species: Homo sapiens; assay: Selectivity index, ratio of IC50 for recombinant human GST-tagged EGFR L858R mutant to IC50 for recombinant human GST-tagged EGFR T790M mutant
# NCI-H1355 = assay: Antiproliferative activity against human NCI-H1355 cells harboring wild-type EGFR after 72 hrs by CellTiter-Glo assay; format: functional; settings: NCI-H1355, 72 h
# A549 [10] = assay: Cell cycle arrest in human A549 cells assessed as accumulation at G0/G1 phase at 0.03 to 1 uM after 24 hrs by propidium iodide/RNase staining-based flow cytometry; format: functional
# NCI-H3122 [11] = assay: Antitumor activity against human NCI-H3122 cells xenografted in nu/nu mouse assessed as tumor growth inhibition at 40 mg/kg, po qd administered for 28 days; format: functional; settings: 672 h, read-out: TGI
# [12] = tested on: ALK tyrosine kinase receptor (Homo sapiens), Q9UM73 [G1202R]
# Chain of ALK tyrosine kinase receptor (Homo sapiens), Q9UM73 [G1202R] (Q9UM73 whole entry G1202R): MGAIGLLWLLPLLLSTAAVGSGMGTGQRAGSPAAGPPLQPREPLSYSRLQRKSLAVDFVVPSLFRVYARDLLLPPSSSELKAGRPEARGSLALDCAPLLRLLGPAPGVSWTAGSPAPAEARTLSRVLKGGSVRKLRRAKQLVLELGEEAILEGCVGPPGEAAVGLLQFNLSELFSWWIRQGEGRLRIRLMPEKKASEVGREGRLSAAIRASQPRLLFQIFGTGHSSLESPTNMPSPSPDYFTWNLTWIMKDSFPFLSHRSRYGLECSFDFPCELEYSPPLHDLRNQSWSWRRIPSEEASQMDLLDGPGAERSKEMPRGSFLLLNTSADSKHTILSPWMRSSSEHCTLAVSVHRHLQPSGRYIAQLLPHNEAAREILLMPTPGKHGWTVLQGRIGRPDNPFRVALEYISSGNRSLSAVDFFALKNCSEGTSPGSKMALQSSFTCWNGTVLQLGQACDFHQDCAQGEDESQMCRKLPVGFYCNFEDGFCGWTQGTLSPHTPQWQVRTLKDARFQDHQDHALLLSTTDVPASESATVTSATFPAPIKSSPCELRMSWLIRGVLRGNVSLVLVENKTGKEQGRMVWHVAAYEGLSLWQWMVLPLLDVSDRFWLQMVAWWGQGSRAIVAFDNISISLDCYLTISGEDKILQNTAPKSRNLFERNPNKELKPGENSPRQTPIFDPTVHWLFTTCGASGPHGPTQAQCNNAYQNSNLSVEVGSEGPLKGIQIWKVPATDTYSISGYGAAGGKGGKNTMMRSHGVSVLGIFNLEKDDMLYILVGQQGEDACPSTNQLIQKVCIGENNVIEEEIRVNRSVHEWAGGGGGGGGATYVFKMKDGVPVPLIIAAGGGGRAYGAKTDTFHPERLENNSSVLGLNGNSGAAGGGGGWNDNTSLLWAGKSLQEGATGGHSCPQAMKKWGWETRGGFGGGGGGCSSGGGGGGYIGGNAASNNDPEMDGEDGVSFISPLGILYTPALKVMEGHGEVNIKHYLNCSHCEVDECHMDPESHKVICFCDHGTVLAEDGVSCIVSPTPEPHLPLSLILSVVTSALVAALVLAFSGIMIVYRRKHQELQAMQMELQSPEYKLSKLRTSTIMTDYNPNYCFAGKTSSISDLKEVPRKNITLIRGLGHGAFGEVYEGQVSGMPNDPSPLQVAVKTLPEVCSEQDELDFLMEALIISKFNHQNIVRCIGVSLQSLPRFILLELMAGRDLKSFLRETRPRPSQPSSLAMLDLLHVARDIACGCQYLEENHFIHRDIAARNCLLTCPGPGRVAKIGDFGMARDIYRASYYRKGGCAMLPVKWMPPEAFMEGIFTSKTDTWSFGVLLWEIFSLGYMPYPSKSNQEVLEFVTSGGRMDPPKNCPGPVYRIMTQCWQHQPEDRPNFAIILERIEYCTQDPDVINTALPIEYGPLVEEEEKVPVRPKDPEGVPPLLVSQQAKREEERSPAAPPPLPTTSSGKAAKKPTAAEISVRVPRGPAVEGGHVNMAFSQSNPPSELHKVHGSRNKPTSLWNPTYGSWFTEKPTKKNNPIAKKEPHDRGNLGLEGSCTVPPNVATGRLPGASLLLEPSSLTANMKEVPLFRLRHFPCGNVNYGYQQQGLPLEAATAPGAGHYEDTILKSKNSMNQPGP
# NCI-H3122 [13] = assay: Induction of apoptosis in human NCI-H3122 cells xenografted in po dosed nu/nu mouse administered for 28 days by DAB-chromogen-based TUNEL assay; format: functional, organism-based
# [14] = molecular target: T1, Epidermal growth factor receptor; assay: Inhibition of EGFR phosphorylation at Y1068 in human PC9 cells at 30 nM after 4 hrs by immunoblotting method; format: cell-based
# [15] = AUC (0 to infinity) in Sprague-Dawley rat at 10 mg/kg, po; format: ADME, organism-based; parameters: dose 10 mg/kg, route oral, time infinity; settings: in vivo
# Method in brief: (§2)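 Rats dosed once intravenously at 1 mg/kg or orally at 10 mg/kg. Plasma exposure parameters derived: AUC0-t, AUC0-∞, MRT(0-t), Cmax, Tmax, T1/2 and oral bioavailability (F%). Values reported as mean ± spread.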
# [16] = molecular target: T1, Epidermal growth factor receptor; assay: Inhibition of EGFR in human A549 cells assessed as reduction in EGF-induced AKT phosphorylation at Ser473 residue up to 3 uM after 4 hrs by immunoblotting method; format: cell-based
# [17] = molecular target: T2, ALK tyrosine kinase receptor
# A549 [18] = assay: Induction of apoptosis in human A549 cells assessed as increase in cleaved PARP expression level up to 1 uM after 24 hrs by Western blot method; format: functional, cell-based
# [19] = molecular target: T1, Epidermal growth factor receptor; assay: Inhibition of EGFR in human A549 cells assessed as reduction in EGF-induced P70S6K phosphorylation at Thr389 residue up to 3 uM after 4 hrs by immunoblotting method; format: cell-based
# NCI-H1975 [20] = assay: Antiproliferative activity against human NCI-H1975 cells harboring EGFR L858R/T790M mutant after 72 hrs by CellTiter-Glo assay; format: functional; settings: NCI-H1975, 72 h; method in brief: as §1
# NCI-H3122 [21] = assay: Induction of apoptosis in human NCI-H3122 cells assessed as increase in cleaved caspase-3 expression level at 300 nM after 24 hrs by Western blot method; format: functional, cell-based
# NCI-H1975 [22] = assay: Induction of apoptosis in human NCI-H1975 cells assessed as increase in cleaved PARP expression level at 300 nM to 1 uM after 24 hrs by Western blot method; format: functional, cell-based
# NCI-H1975 [23] = assay: Antitumor activity against human NCI-H1975 cells xenografted in nu/nu mouse assessed as tumor weight at 10 mg/kg, po qd administered for 21 days (reference value: 6.05g)
# NCI-H3122 [24] = assay: Antitumor activity against human NCI-H3122 cells xenografted in nu/nu mouse assessed as tumor growth inhibition at 20 mg/kg, po qd administered for 28 days; format: functional; settings: 672 h, read-out: TGI
# [25] = molecular target: T1, Epidermal growth factor receptor; assay: Inhibition of full length EGFR del19 mutant (unknown origin) expressed in mouse BAF3 cells assessed as decrease in cell proliferation after 72 hrs by CellTiter-Glo assay; format: cell-based
# NCI-H3122 [26] = assay: Antitumor activity against human NCI-H3122 cells xenografted in po dosed nu/nu mouse assessed as tumor growth inhibition administered for 28 days; format: functional, organism-based
# NCI-H3122 [27] = assay: Antitumor activity against human NCI-H3122 cells xenografted in nu/nu mouse assessed as tumor growth inhibition at 10 mg/kg, po qd administered for 28 days; format: functional; settings: 672 h, read-out: TGI
# [28] = Half life in Sprague-Dawley rat at 10 mg/kg, po; format: ADME, organism-based; settings: in vivo; method in brief: as §2
# [29] = molecular target: T1, Epidermal growth factor receptor; assay: Inhibition of EGFR in human NCI-H1975 cells assessed as inhibition of ERK-1/2 phosphorylation at Thr202/Tyr204 residues at 30 nM after 4 hrs by immunoblotting method; format: cell-based
smiles,measurement,setting,value
C=CC(=O)Nc1cc(Nc2ncc(Cl)c(Nc3ccccc3S(=O)(=O)C(C)C)n2)c(OC)cc1N1CCCN(C)CC1,inhibition,[1],inactive
same,Activity,Mus musculus [2],Non-Toxic
same,GI50,NCI-H3122 [3],< 0.0003 µM
same,IC50,[4],0.108 µM
same,Activity,PC-9,Active
same,inhibition in vivo at 20 mg/kg,NCI-H1975 [5],96%
same,GI50 at 72 h,[6],3.5 µM
same,Activity,Mus musculus [7],Non-Toxic
same,Activity,NCI-H3122 [8],Active
same,GI50,HCC827,0.0062 µM
same,inhibition,[9],Active
same,Ratio IC50,Homo sapiens,20 to 30
same,GI50,NCI-H1355,1.4 µM
same,Activity,A549 [10],inactive
same,inhibition in vivo at 40 mg/kg,NCI-H3122 [11],78.4%
same,GI50,[12],0.46 µM
same,Activity,NCI-H3122 [13],Dose-dependent effect
same,inhibition,[14],Active
same,AUC(0-inf),[15],1300 ng·h/mL
same,inhibition,[16],inactive
same,GI50,[17],0.001 µM
same,Activity,A549 [18],inactive
same,inhibition,[19],inactive
same,GI50,NCI-H1975 [20],0.015 µM
same,Activity,NCI-H3122 [21],Active
same,Activity,NCI-H1975 [22],Active
same,Activity,NCI-H1975 [23],1.58 g
same,inhibition in vivo at 20 mg/kg,NCI-H3122 [24],68.3%
same,GI50,[25],0.0085 µM
same,TGI,NCI-H3122 [26],Dose-dependent effect
same,inhibition in vivo at 10 mg/kg,NCI-H3122 [27],10.8%
same,half-life,[28],1.75 h
same,inhibition,[29],Active
